Measurements as given in ChEMBL document CHEMBL1122652, “Intensely potent morpholinyl anthracyclines” (J Med Chem, 1984).

Test system: Mus musculus
Assay: Antitumor activity against mice baering P388 leukemia (10e6 cells) implanted ip on day 0, after treatment with single ip dose 0.05 mg/kg on day 1.
Format: functional
Conditions: route intraperitoneal
Outline: (§1)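 Mice implanted ip with 10^6 P388 leukemia cells on day 0, then dosed ip either once on day 1 or on days 5, 9 and 13 once the tumour was systemic. Efficacy is T/C, the mean survival time of treated over control mice, expressed as %. T/C > 120% counts as active. The optimum dose is reported.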

Row | SMILES | T/C [%]
1 | COc1cccc2c1C(=O)c1c(O)c3c(c(O)c1C2=O)C[C@@](O)(C(O)CO)CC3OC1CC(N2CCOCC2C#N)C(O)C(C)O1 (stereo not given in full) | 183
2 | COc1cccc2c1C(=O)c1c(O)c3c(c(O)c1C2=O)C[C@@](O)(C(=O)CO)CC3OC1CC(N2CCOCC2)C(O)C(C)O1.Cl (stereo not given in full) | 182

Test system: Mus musculus
Assay: Antitumor activity against mice baering P388 leukemia (10e6 cells) implanted ip on day 0, after treatment with single ip dose 0.25 mg/kg on day 1.
Format: functional
Conditions: route intraperitoneal
Outline: as §1

Row | SMILES | T/C [%]
3 | COc1cccc2c1C(=O)c1c(O)c3c(c(O)c1C2=O)C[C@@](O)(C(C)=O)CC3OC1CC(N2CCOCC2)C(O)C(C)O1.Cl (stereo not given in full) | 155
4 | COc1cccc2c1C(=O)c1c(O)c3c(c(O)c1C2=O)C[C@@](O)(C(C)=O)CC3OC1CC(N2CCOCC2C#N)C(O)C(C)O1 (stereo not given in full) | 175

Test system: Nucleic Acid
Assay: Inhibition of [3H]uridine incorporation into proliferating L1210 cells.
Format: functional, cell-based
Conditions: Mus musculus
Outline: (§2)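 Actively growing L1210 cells in culture were exposed to drug, which was first dissolved in Me2SO and diluted to 1% Me2SO final. Incorporation of [3H]thymidine into DNA or [3H]uridine into RNA was measured. ED50 is the drug concentration giving 50% inhibition.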

Row | SMILES | ED50 [nM]
5 | COc1cccc2c1C(=O)c1c(O)c3c(c(O)c1C2=O)C[C@@](O)(C(O)CO)CC3OC1CC(N2CCOCC2C#N)C(O)C(C)O1 (stereo not given in full) | 3
6 | COc1cccc2c1C(=O)c1c(O)c3c(c(O)c1C2=O)C[C@@](O)(C(=O)CO)CC3OC1CC(N2CCOCC2)C(O)C(C)O1.Cl (stereo not given in full) | 170
7 | COc1cccc2c1C(=O)c1c(O)c3c(c(O)c1C2=O)C[C@@](O)(C(C)=O)CC3OC1CC(N2CCOCC2)C(O)C(C)O1.Cl (stereo not given in full) | 100
8 | COc1cccc2c1C(=O)c1c(O)c3c(c(O)c1C2=O)C[C@@](O)(C(C)=O)CC3OC1CC(N2CCOCC2C#N)C(O)C(C)O1 (stereo not given in full) | 2

Test system: Mus musculus
Assay: Antitumor activity against mice baering P388 leukemia (10e6 cells) implanted ip on day 0, after treatment with three ip doses (0.2 mg/kg) on day 5,9,13 when tumor became systemic.
Format: functional
Conditions: not given
Outline: as §1

Row | SMILES | T/C [%]
9 | COc1cccc2c1C(=O)c1c(O)c3c(c(O)c1C2=O)C[C@@](O)(C(O)CO)CC3OC1CC(N2CCOCC2C#N)C(O)C(C)O1 (stereo not given in full) | 150

Test system: Nucleic Acid
Assay: Inhibition of [3H]thymidine incorporation into proliferating L1210 cells.
Format: functional, cell-based
Conditions: Mus musculus
Outline: as §2

Row | SMILES | ED50 [nM]
10 | COc1cccc2c1C(=O)c1c(O)c3c(c(O)c1C2=O)C[C@@](O)(C(O)CO)CC3OC1CC(N2CCOCC2C#N)C(O)C(C)O1 (stereo not given in full) | 21
11 | COc1cccc2c1C(=O)c1c(O)c3c(c(O)c1C2=O)C[C@@](O)(C(=O)CO)CC3OC1CC(N2CCOCC2)C(O)C(C)O1.Cl (stereo not given in full) | 710
12 | COc1cccc2c1C(=O)c1c(O)c3c(c(O)c1C2=O)C[C@@](O)(C(C)=O)CC3OC1CC(N2CCOCC2)C(O)C(C)O1.Cl (stereo not given in full) | 760
13 | COc1cccc2c1C(=O)c1c(O)c3c(c(O)c1C2=O)C[C@@](O)(C(C)=O)CC3OC1CC(N2CCOCC2C#N)C(O)C(C)O1 (stereo not given in full) | 12

Test system: not listed separately
Assay: Partition coefficient (log P) was the log of ratio of concentration in octanol / water partitioned concentration in phosphate buffer at pH 7.4.
Format: physicochemical
Conditions: not given

Row | SMILES | logD
14 | COc1cccc2c1C(=O)c1c(O)c3c(c(O)c1C2=O)C[C@@](O)(C(O)CO)CC3OC1CC(N2CCOCC2C#N)C(O)C(C)O1 (stereo not given in full) | 1.56
15 | COc1cccc2c1C(=O)c1c(O)c3c(c(O)c1C2=O)C[C@@](O)(C(=O)CO)CC3OC1CC(N2CCOCC2)C(O)C(C)O1.Cl (stereo not given in full) | 1.73
16 | COc1cccc2c1C(=O)c1c(O)c3c(c(O)c1C2=O)C[C@@](O)(C(C)=O)CC3OC1CC(N2CCOCC2)C(O)C(C)O1.Cl (stereo not given in full) | 2.31

Test system: Calf thymus DNA
Assay: Change in thermal denaturation temperature of calf thymus DNA
Format: nucleic-acid assay
Conditions: Bos taurus
Outline: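 Calf thymus DNA with drug at 5.2 X 10^-6 M in 0.01 M phosphate buffer pH 7 containing EDTA and 5% Me2SO. ΔTm is the thermal denaturation temperature of the DNA–drug complex minus that of DNA alone. Values <1 count as insignificant binding.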

Row | SMILES | ΔTm [°C]
17 | COc1cccc2c1C(=O)c1c(O)c3c(c(O)c1C2=O)C[C@@](O)(C(O)CO)CC3OC1CC(N2CCOCC2C#N)C(O)C(C)O1 (stereo not given in full) | 4.5
18 | COc1cccc2c1C(=O)c1c(O)c3c(c(O)c1C2=O)C[C@@](O)(C(=O)CO)CC3OC1CC(N2CCOCC2)C(O)C(C)O1.Cl (stereo not given in full) | 9.6
19 | COc1cccc2c1C(=O)c1c(O)c3c(c(O)c1C2=O)C[C@@](O)(C(C)=O)CC3OC1CC(N2CCOCC2)C(O)C(C)O1.Cl (stereo not given in full) | 6.6
20 | COc1cccc2c1C(=O)c1c(O)c3c(c(O)c1C2=O)C[C@@](O)(C(C)=O)CC3OC1CC(N2CCOCC2C#N)C(O)C(C)O1 (stereo not given in full) | 6.3
